Screening data as filed in PubChem.
CHOP UPR activ: activators of apoptotic CHOP UPR arm, primary screen, cell-based, CHO-CHOP luciferase reporter, luminescence, uHTS; UPR activation; percent of tunicamycin response over DMSO baseline; activation, % at 10 µM; actives 0.34% (n = 330,000); AID 449763, 2010;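 active = at 10 µM dose, activation of 40% or more, normalized to positive control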;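 note: 100% = tunicamycin at 10 µg/mL and 0% = DMSO alone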
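Test system: CHO CHOP reporter cells. Input: 500 CHO-CHOP cells per well. Medium: F12 with 10% FBS. Technique: luciferase luminescence. Measure: percent activation relative to tunicamycin control. Dosing: 10 µM compound, 0.5% DMSO. Timing: 16-18 h cell attachment, then 6 h compound exposure, 37 °C.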
UPR XBP1 act: activators of adaptive XBP1 UPR arm, primary screen, cell-based, CHO-XBP1 luciferase reporter, luminescence, uHTS. IRE1-XBP1 UPR activation; percent of tunicamycin response, DMSO as zero. activation, % at 20 µM. actives 0.33% (n = 330,000);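 active = versus positive control, 20 µM dose yields 30% or more activation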;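 note: 100% = tunicamycin at 10 µg/mL and 0% = DMSO only wells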
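Material: CHO-XBP1 cells stably carrying IRE1-XBP1-driven luciferase reporter / Amount: 1000 cells per well / Compound: 20 µM, 1% DMSO / Times: 6 h treatment, 37 °C / Detection: luciferase luminescence / Measure: % activation of reporter signal versus tunicamycin and DMSO controls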
CHOP inhibitor: inhibitors of CHOP promoter induction, primary screen, cell-based, unfolded protein response, luciferase reporter; inhibition, % at 10 µM; actives 3.8% (n = 220,000); CHO-K1 CHOP-promoter luciferase, tunicamycin-induced, 15-18 h;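 active = compounds that reduced the stress-induced luciferase reporter signal by more than about 70% of percent inhibition, limit read from the data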;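 note: 0% = tunicamycin plus vehicle and 100% = wells without tunicamycin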
PvdQ inh: P. aeruginosa PvdQ acylase inhibitors, primary screen, biochemical, fluorescence, plate reader and imaging, single point; PvdQ acylase [Pseudomonas aeruginosa LESB58]; inhibition, % at 10 µM; purified PvdQ acylase; actives 0.063% (n = 340,000); in the data active = inhibition above about 30%, passing the limit was not always enough;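 note: 0% = vehicle neutral wells and 100% = reference inhibitor wells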
CHOP UPR conf: activators of apoptotic CHOP UPR arm, confirmation, cell-based, CHO-CHOP luciferase reporter, single concentration; shares compounds with CHOP UPR activ; CHO-CHOP cells, CHOP-luciferase reporter luminescence; percent of tunicamycin response, DMSO as zero; activation, % at 10 µM; actives 64% (n = 1,000); AID 463112, 2010; in the data active = activation above about 33%;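 note: 0% = DMSO wells and 100% = tunicamycin 10 µg/mL wells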
An asterisk follows results filed as active; . = no result given. The entries come from a sample that favours hits as a whole.

SMILES | CHOP UPR activ | UPR XBP1 act | CHOP inhibitor | PvdQ inh | CHOP UPR conf
O=C(CSC(=S)N1CCCC1)c1cc(Br)cc(Br)c1O | 71.1* | 9.2 | -52.2 | . | 44.9*
O=C(CN1CCN(S(=O)(=O)c2ccc(Br)cc2)CC1)c1ccc(O)c(O)c1 | 61.3* | 29.6 | . | 11.5 | 7.0
CCOC(=O)/C(=C\c1cccc(O)c1)c1nc2sc(C)c(C)c2c(=O)[nH]1 | 47.5* | -2.4 | -83.7 | -4.7 | 162.7*
Cc1ccc(C(=O)NC(C#N)=C(Cl)Cl)cc1 | 135.7* | -5.0 | 80.2* | . | 44.6*
O=[N+]([O-])c1ccccc1-c1ccc(/C=N/n2cnnc2)o1 | 0.3 | 2.5 | 17.1 | 0.4 | .
Cc1ccc(S(=O)(=O)N(C(=O)c2ccncc2)c2ccc(OC(=O)c3ccncc3)c3ccccc23)cc1 | 13.8 | -2.3 | -26.6 | -12.9 | .
CC(NC(=O)CN(c1cccc(C(F)(F)F)c1)S(=O)(=O)c1ccc(Cl)c([N+](=O)[O-])c1)c1ccccc1 (centres undefined) | 103.7* | 3.5 | -33.4 | -6.0 | 140.0*
O=C(Nc1ccc(Cl)cc1)Nc1nnc(Cc2ccc([N+](=O)[O-])cc2)s1 | -0.7 | 1.7 | -0.2 | -18.6 | .
COc1ccc(/C=C\c2nc(=O)c3ccccc3o2)cc1 | 57.1* | 6.6 | -29.7 | -8.5 | 120.6*
CCOC(=O)c1cnc(-n2nc(C)cc2C)nc1NCc1ccccc1 | 73.7* | 19.2 | -79.6 | 6.6 | 25.3
O=C(CN1CCN(c2ccccc2F)CC1)c1ccc(O)c(O)c1 | 108.1* | 49.5* | . | -7.8 | 40.6*
CN1CCN(c2ccc(NC(=O)c3ccc([N+](=O)[O-])o3)cc2Cl)CC1 | 98.7* | 0.3 | . | -7.3 | 59.5*
COc1ccc(C(=O)Sc2ccc(Cl)cc2)cc1OC | 87.1* | 14.4 | 50.1 | 3.4 | 57.8*
Fc1ccc(NC(=S)NC2CCN(Cc3ccccc3)CC2)cc1 | -0.5 | 0.4 | -10.9 | -12.1 | .
Oc1ccc2ccccc2c1N=Nc1ccccn1 | 48.3* | -4.1 | 69.4 | 7.6 | 37.2*
CCOc1ccc(Oc2ccc(Cl)cc2N)cc1 | 4.9 | 0.6 | 58.4 | -0.8 | .
Cc1cc(N/N=C/c2ccccc2[N+](=O)[O-])nc(-n2nc(C)cc2C)n1 | 121.5* | 12.1 | 60.7 | -5.2 | 94.3*
CCOC(=O)c1cnc(-n2nc(C)cc2C)nc1NC(C)c1ccccc1 (centres undefined) | 73.1* | 29.6 | 42.9 | 5.0 | 29.1
COc1ccc(/C=N/Nc2cc(C)nc(-n3nc(C)cc3C)n2)cc1 | 52.2* | 8.3 | 61.1 | -3.3 | 32.7*
COc1cc(NC(=O)CNc2cccc(S(=O)(=O)N3CCOCC3)c2)cc(OC)c1 | 40.8* | 4.2 | . | 3.5 | -1.6
CSC1=NCCCN1C(=O)c1c(-c2ccccc2Cl)noc1C | -2.6 | -0.4 | 12.5 | 4.7 | .
OCCN(CC(O)Cn1ccc2ccccc21)CC(O)Cn1ccc2ccccc21 (centres undefined) | -0.7 | -0.3 | 13.5 | 1.5 | .
CC(C)C(=O)N1CCN(c2ccc(NC(=O)c3ccc([N+](=O)[O-])o3)cc2)CC1 | 108.1* | -1.8 | -19.7 | -16.4 | 71.3*
COc1ccccc1NC(=O)CNC(=O)Cn1cnc2sc(C)c(C)c2c1=O | 0.4 | -1.0 | . | 1.3 | .
COc1cc(/C=N/NC(N)=S)cc(Br)c1OCc1ccccc1F | 51.5* | 25.7 | 32.1 | -13.8 | 11.6
SMILES | CHOP UPR activ | UPR XBP1 act | CHOP inhibitor | PvdQ inh | CHOP UPR conf
O=C1NC(=O)/C(=C/c2cccc([N+](=O)[O-])c2)N1 | -1.3 | -4.2 | 10.5 | 6.4 | .
CCN(CC)c1nc(=S)nc(NC(C)(C)C)[nH]1 | 2.4 | -2.0 | 2.2 | 2.7 | .
C=CCN=c1scc(-c2ccco2)n1/N=C/c1ccc(O)c(O)c1O | 161.1* | 2.8 | -80.9 | -7.6 | 63.5*
CCN1C(=O)c2cccc3c(S(=O)(=O)N4CCNCC4)ccc1c23 | -1.2 | 0.4 | . | -4.9 | .
CCS(=O)c1ccccc1C(=O)OCC(=O)Nc1cccc(S(=O)(=O)N2CCCCC2)c1 (centres undefined) | 3.5 | -1.2 | . | -11.8 | .
CC1(C)CC(=O)C(=Cc2cn(-c3ccccc3)nc2-c2ccccc2)C(=O)C1 | 89.2* | 16.4 | . | -12.9 | 183.7*
COc1cc(/C=C2\C(=O)ON=C2c2ccccc2)cc(OC)c1OC | -0.4 | 2.2 | -27.6 | -14.1 | .
O=C1Nc2ccccc2/C1=C\C(=O)c1ccccc1 | 98.3* | 12.6 | . | 0.8 | 236.9*
Cc1cc(N2CCC(C)CC2)nc(-n2nc(C)cc2C)n1 | 86.5* | 3.0 | -181.5 | -10.2 | 13.8
CCOc1cc(/C=C2/NC(=O)N(CC(=O)Nc3cccc(C)c3)C2=O)ccc1OCC(N)=O | -0.3 | -3.0 | 14.9 | -1.1 | .
CC(=O)Nc1cc(C)nn1-c1nc(C)cc(C)n1 | 3.5 | -3.5 | -1.7 | -14.2 | .
CC1(C)Cc2c(sc(NC(=O)COc3cccc4ccccc34)c2C#N)C(C)(C)N1 | 54.0* | 25.1 | 16.5 | -18.1 | 19.1
Cc1ccc(C(=O)COC(=O)CCNS(=O)(=O)c2ccccc2F)cc1 | -1.8 | -0.3 | . | -10.1 | .
CC(C)=NNc1nc2sc3c(c2c(=O)[nH]1)CC(C)(C)OC3 | -0.2 | -3.4 | -20.2 | -18.8 | .
COc1cc(CNc2ccc3[nH]c(=O)[nH]c3c2)cc(Br)c1OCc1ccccc1F | 83.4* | 2.3 | . | -10.5 | 46.3*
S=C(Nc1ccccc1)c1ccccn1 | 116.7* | 29.3 | -85.8 | -6.0 | 148.8*
CC1CCCN(S(=O)(=O)c2ccc(C(=O)Nc3nnc(-c4ccccn4)o3)cc2)C1 (centres undefined) | -2.9 | -0.6 | 5.5 | 4.8 | .
CCOCCOC(=O)C1=C(C)NC(=O)NC1c1cc2c(cc1Br)OCO2 (centres undefined) | 2.5 | -4.1 | . | -13.5 | .
Cc1ccc(S(=O)(=O)N(C(=O)c2ccncc2)c2ccc(OC(=O)c3ccncc3)c3ccccc23)c(C)c1 | 58.7* | -2.8 | -199.8 | -11.8 | 113.2*
Cc1ccccc1OCCn1cc(/C=C(\C#N)C(=O)NCc2ccco2)c2ccccc21 | -3.8 | -4.8 | 38.6 | 6.0 | .
COc1ccc(O)c(/C=N/Nc2nc(Nc3ccccc3)nc(-n3nc(C)cc3C)n2)c1 | 101.7* | -0.3 | 11.2 | 8.5 | 111.6*
CCOC(=O)c1c(C)[nH]c(C(=O)OCC(=O)Nc2cc(C)ccc2OC)c1C | 0.0 | 1.9 | 14.0 | 3.2 | .
N#CCCn1nc2c(c1N)CCC2 | . | . | . | -10.2 | .
CN=c1scc(-c2cccs2)n1/N=C/c1ccc(O)c(O)c1O | 18.1 | -6.3 | -3.1 | -10.9 | .
O=C(NCCc1ccc(F)cc1)c1coc(=O)c(Br)c1 | 125.2* | -7.7 | . | -13.8 | 87.9*
Cc1ccc(Nc2cc(C)nn2-c2nc(C)cc(C)n2)cc1 | 78.8* | 30.1* | -88.4 | -2.5 | 5.7
Cc1ccc(Cc2ccccc2C(=O)O)cc1 | . | . | . | -7.7 | .
